Values after ≈ are worked out from the molar mass of the structure shown. Like-named read-outs stand apart in the source and are kept apart here.
Key:
S. aureus K1758 (NorA−) = assay: Bacteriostatic effect; format: cell-based; conditions: Staphylococcus aureus, read-out: Bacteriostatic effect, MIC, NorA− K1758
S. aureus K2068 (MepA++) = assay: Bacteriostatic effect; format: cell-based; conditions: Staphylococcus aureus, read-out: Bacteriostatic effect, MIC, MepA++ K2068
EcSecA [1] = biological target: T1, EcSecA (Escherichia coli, UniProt P10408); assay: In vitro translocation activity with SecA-liposomes; format: biochemical, E. coli; conditions: reconstituted SecA-only liposomes, proOmpA, immunoblots
T1 sequence (P10408 whole entry): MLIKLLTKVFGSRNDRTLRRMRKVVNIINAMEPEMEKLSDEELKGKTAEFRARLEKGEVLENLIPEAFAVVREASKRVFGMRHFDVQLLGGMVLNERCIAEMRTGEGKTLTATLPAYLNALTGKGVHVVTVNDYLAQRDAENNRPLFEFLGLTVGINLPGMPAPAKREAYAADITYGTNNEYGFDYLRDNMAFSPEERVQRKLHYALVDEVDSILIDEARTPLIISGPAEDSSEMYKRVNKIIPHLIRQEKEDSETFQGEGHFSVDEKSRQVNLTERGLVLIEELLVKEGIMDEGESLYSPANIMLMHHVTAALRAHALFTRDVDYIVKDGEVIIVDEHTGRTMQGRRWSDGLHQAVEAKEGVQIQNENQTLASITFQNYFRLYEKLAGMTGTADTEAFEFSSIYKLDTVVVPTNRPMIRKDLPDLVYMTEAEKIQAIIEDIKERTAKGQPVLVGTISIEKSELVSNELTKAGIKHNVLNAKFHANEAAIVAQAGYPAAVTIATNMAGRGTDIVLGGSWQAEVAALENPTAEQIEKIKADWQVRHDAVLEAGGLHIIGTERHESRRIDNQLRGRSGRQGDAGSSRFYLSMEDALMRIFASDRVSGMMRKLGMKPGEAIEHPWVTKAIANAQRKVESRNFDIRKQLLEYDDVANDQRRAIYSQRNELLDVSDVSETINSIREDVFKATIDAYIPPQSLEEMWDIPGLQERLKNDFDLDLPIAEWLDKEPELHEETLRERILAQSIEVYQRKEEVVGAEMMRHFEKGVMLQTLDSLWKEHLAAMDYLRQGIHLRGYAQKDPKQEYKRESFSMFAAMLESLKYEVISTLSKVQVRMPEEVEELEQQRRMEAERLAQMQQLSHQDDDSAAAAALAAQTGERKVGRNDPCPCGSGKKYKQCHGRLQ
Method in brief: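 Reconstituted SecA-only liposomes (stored at −80 °C, frozen-thawed once), E. coli SecA and proOmpA added separately to translocation buffer before the reaction, with 12 μg liposomes per reaction and varied SecA amounts. Test compound at various concentrations; reaction at 37 °C for 45 min. proOmpA translocation efficiency read by immunoblot.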

SpSecA = SpSecA (Streptococcus pyogenes, UniProt Q99Y96); assay: Ion-channel activity of SecA-liposomes in oocytes, SpSecA; format: biochemical
SpSecA, sequence (Q99Y96 whole entry): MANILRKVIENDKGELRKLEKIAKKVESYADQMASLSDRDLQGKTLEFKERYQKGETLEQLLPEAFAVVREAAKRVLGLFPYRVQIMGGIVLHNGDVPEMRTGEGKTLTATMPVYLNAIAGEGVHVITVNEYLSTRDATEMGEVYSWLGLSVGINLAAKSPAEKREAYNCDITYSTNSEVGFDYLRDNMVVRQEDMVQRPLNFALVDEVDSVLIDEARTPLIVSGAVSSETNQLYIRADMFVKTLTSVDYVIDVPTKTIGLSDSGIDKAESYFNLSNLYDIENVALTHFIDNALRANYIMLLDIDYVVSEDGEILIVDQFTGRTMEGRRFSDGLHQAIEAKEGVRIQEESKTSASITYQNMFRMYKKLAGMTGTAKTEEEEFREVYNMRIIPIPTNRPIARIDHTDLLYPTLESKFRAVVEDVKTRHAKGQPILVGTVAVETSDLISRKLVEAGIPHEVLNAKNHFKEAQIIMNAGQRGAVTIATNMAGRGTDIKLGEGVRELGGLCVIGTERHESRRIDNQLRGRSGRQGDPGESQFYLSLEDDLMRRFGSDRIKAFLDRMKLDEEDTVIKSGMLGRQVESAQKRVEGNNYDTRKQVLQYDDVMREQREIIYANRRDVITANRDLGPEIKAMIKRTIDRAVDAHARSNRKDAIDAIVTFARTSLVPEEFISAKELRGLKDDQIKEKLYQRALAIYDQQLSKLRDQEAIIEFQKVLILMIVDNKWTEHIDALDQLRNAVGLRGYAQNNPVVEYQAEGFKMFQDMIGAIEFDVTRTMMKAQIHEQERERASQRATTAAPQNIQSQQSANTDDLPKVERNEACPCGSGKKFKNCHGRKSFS

BaSecA1 = BaSecA1 (Bacillus anthracis, UniProt Q81X26); assay: biochemical; design: species or system B. anthracis
BaSecA1, sequence (Q81X26 whole entry, looked up): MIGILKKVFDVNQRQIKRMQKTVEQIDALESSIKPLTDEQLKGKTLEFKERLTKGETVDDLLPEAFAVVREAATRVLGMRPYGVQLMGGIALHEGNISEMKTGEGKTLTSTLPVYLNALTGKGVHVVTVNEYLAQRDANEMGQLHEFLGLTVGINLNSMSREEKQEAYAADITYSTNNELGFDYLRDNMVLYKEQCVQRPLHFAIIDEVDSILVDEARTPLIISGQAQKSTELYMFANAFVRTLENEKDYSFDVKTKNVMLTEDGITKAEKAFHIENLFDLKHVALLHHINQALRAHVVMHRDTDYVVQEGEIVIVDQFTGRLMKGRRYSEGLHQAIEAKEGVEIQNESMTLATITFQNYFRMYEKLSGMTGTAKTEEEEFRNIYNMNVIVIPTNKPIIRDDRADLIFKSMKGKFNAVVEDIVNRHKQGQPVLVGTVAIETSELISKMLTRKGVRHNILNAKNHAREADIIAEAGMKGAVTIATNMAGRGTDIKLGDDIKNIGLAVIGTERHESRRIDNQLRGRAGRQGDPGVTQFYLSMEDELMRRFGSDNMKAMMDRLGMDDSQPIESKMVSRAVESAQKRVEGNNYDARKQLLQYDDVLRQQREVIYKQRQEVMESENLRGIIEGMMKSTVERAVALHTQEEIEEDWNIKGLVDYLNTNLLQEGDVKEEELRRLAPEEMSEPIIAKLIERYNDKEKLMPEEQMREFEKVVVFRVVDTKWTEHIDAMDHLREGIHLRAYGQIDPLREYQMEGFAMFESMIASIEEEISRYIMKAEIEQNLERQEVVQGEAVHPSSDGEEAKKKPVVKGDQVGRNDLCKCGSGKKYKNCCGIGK

EcSecA [2] = biological target: T1, EcSecA; assay: Ion-channel activity of SecA-liposomes in oocytes, EcSecA; format: biochemical, E. coli
Method in brief: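 SecA reconstituted with liposomes, plus proOmpA, 2 mM ATP, 1 mM Mg(OAc)2 and varied test compound concentrations, was injected into Xenopus laevis oocytes (120 ng liposomes, 120 ng SecA, 14 ng proOmpA per 50 nl). Oocytes were held 3 hr at 23 C, then current was recorded by voltage clamp for 1 min. Net channel current came from inward and outward currents.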

S. aureus 6538 = assay: Bacteriostatic effect; format: cell-based
S. aureus Mu3 = assay: Bacteriostatic effect; format: cell-based; conditions: Staphylococcus aureus, MU3, 16 h, read-out: Bacteriostatic effect, MIC, S. aureus Mu3
EcSecA [3] = biological target: T1, EcSecA; assay: Intrinsic ATPase activity of full EcSecA; format: biochemical, E. coli
BsSecA = BsSecA (Bacillus subtilis, UniProt P28366); assay: Ion-channel activity of SecA-liposomes in oocytes, BsSecA; format: biochemical
BsSecA, sequence (P28366 whole entry): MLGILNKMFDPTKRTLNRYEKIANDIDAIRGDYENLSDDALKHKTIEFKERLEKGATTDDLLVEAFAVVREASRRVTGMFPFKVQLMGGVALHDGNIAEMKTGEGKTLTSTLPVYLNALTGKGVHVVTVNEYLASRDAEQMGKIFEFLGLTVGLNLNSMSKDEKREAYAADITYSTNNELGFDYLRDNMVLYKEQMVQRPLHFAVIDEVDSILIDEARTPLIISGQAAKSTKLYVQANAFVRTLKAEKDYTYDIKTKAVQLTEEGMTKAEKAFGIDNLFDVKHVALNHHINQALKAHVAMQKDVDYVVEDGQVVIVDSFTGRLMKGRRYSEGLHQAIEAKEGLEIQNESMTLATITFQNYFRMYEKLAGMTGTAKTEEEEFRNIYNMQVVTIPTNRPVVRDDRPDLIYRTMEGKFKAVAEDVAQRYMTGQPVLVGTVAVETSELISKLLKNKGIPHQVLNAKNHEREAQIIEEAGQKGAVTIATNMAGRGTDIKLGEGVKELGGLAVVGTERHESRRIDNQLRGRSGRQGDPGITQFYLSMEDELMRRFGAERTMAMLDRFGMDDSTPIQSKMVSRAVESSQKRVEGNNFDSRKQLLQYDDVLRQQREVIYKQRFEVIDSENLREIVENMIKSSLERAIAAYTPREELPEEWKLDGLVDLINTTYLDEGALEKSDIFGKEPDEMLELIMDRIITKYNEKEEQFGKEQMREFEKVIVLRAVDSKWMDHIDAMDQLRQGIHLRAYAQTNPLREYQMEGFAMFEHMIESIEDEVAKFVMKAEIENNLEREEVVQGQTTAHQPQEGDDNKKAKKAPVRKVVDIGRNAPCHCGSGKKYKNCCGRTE
Method in brief: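 Purified SecA was reconstituted into liposomes. After 3 hr at 23 C, ion current was recorded for 1 min by voltage clamp. Net inward/outward current gave channel opening.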

S. aureus Mu50 [4] = assay: Bacteriostatic effect; format: cell-based; conditions: for Fold more effective than vancomycin (MIC) / Fold by which 7b and 12a are more effective than the antibiotic (MIC): S. aureus Mu50; for Fold more effective than vancomycin (MIC): vs vancomycin 8 μg/ml; for MIC: Staphylococcus aureus; for Fold by which 7b and 12a are more effective than the antibiotic (MIC): label = antibiotic compared; for MIC, S. aureus Mu50: MRSA strain Mu50, comparison with clinically used antibiotics
S. aureus N315 = assay: Bacteriostatic effect; format: cell-based; conditions: Staphylococcus aureus, N315, 16 h, read-out: Bacteriostatic effect, MIC, S. aureus N315
S. aureus K2908 (MepA−) = assay: Bacteriostatic effect; format: cell-based; conditions: Staphylococcus aureus, read-out: Bacteriostatic effect, MIC, MepA− K2908
SaSecA1 = biological target: T2, SaSecA1 (Staphylococcus aureus, UniProt O06446); assay: Ion-channel activity of SecA-liposomes in oocytes, SaSecA1; format: biochemical
T2 sequence (O06446 1-843): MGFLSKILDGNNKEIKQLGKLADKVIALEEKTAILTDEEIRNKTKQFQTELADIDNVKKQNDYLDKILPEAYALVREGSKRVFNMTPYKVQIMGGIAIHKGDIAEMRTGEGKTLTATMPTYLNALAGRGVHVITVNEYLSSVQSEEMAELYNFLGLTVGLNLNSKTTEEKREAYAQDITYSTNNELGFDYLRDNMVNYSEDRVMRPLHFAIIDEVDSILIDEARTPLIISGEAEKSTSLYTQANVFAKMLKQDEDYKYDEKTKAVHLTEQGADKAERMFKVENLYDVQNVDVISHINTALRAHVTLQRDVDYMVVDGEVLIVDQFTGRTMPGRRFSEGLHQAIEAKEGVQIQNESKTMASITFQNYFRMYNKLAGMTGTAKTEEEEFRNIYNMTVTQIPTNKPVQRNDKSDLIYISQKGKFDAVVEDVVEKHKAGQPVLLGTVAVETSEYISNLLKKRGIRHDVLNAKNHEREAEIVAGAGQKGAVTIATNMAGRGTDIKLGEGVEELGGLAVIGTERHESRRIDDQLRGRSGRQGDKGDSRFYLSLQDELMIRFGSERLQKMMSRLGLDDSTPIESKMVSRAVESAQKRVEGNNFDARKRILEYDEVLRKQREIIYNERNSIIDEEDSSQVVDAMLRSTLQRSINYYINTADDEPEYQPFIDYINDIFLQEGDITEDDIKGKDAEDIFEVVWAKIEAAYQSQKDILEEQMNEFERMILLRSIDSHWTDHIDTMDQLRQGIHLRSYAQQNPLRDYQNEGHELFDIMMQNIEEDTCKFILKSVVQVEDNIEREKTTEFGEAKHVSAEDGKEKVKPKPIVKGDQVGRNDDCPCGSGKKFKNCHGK

EcSecAN68 = EcSecAN68 (Escherichia coli, UniProt P10408); assay: biochemical; design: species or system E. coli
EcSecAN68, sequence (P10408 1-610): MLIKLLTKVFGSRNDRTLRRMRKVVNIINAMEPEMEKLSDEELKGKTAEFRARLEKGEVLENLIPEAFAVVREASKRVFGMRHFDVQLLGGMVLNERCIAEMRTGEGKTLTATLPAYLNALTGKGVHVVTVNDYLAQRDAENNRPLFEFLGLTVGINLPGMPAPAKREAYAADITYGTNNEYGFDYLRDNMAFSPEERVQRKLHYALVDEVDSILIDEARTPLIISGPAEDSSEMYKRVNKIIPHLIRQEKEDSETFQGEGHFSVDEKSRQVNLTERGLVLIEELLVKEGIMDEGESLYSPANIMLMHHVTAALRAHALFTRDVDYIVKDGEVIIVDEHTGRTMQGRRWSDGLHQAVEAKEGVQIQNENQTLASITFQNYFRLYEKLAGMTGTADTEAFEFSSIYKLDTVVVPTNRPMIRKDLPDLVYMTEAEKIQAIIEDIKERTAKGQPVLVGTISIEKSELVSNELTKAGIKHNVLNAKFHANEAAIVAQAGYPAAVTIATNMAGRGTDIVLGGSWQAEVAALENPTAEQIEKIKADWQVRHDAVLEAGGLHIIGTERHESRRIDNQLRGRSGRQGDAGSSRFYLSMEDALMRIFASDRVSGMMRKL

E. coli NR698 = assay: Bacteriostatic effect; format: cell-based; conditions: Escherichia coli, NR698, 24 h, read-out: MIC, E. coli NR698
B. subtilis 168 = assay: Bacteriostatic effect; format: cell-based; conditions: Bacillus subtilis, 168, 16 h, read-out: Bacteriostatic effect, MIC, B. subtilis 168
S. aureus K2361 (NorA++) = assay: Bacteriostatic effect; format: cell-based; conditions: Staphylococcus aureus, read-out: Bacteriostatic effect, MIC, NorA++ K2361
S. aureus Newman = assay: Bacteriostatic effect; format: cell-based; conditions: Staphylococcus aureus, 16 h, read-out: Bacteriostatic effect, MIC, S. aureus Newman
S. aureus Mu50 [5] = assay: Bactericidal effect; format: cell-based; conditions: at 50 μM, 2 hr treatment
Method in brief: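 S. aureus Mu50 cells in log phase (OD600 ≈ 0.5) were mixed with a range of test compound concentrations and shaken at 1,000 rpm at 37 °C for 2 hr. Cultures were serially diluted in LB broth, plated on LB agar and incubated at 37 °C overnight. Colony-forming units were counted, and the bactericidal effect was taken as the reduction in CFU.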

[6] = Staphylococcus aureus, 6538, 16 h, read-out: Bacteriostatic effect, MIC, S. aureus 6538
[7] = Staphylococcus aureus, 6538, 24 h, read-out: MIC, S. aureus 6538
[8] = MRSA, read-out: MIC, S. aureus Mu50
[9] = MU50, 16 h, read-out: Bacteriostatic effect, MIC, S. aureus Mu50

Work on `FC(F)(F)c1cc(-c2nnc(Sc3cc(Cl)nc(Sc4ccccc4)n3)[nH]2)cc(C(F)(F)F)c1` [Compound 12a, 4-((5-(3,5-Bis(trifluoromethyl)phenyl)-4H-1,2,4-triazol-3-yl)thio)-6-chloro-2-(phenylthio) Pyrimidine] yielded an MIC (S. aureus K1758 (NorA−)) of 1.6 µM (≈ 0.854 µg/mL), an MIC (S. aureus K2068 (MepA++)) of 1.3 µM (≈ 0.694 µg/mL) and an IC50 (EcSecA [1]) of 4800 nM. It also gave an IC50 (SpSecA) of 1300 nM, an IC50 (BaSecA1) of 1000 nM and an IC50 (EcSecA [2]) of 1300 nM. The MIC (S. aureus 6538; [6]) was 1.8 µM (≈ 0.961 µg/mL), the MIC (S. aureus 6538; [7]) was 1.8 µM (≈ 0.961 µg/mL) and the MIC (S. aureus Mu3) was 1.6 µM (≈ 0.854 µg/mL). For the same compound, the IC50 (EcSecA [3]) was > 200000 nM, the IC50 (BsSecA) was 2300 nM and the “Fold more effective than vancomycin (MIC)” value (S. aureus Mu50 [4]) was 18 fold. It also gave an MIC (S. aureus Mu50 [4]; [8]) of 0.43 µg/mL, an MIC (S. aureus Mu50 [4]; [9]) of 0.8 µM and an MIC (S. aureus N315) of 0.8 µM (≈ 0.427 µg/mL). For the same compound, the MIC (S. aureus K2908 (MepA−)) was 1 µM (≈ 0.534 µg/mL), the IC50 (SaSecA1) was 1000 nM and the IC50 (EcSecAN68) was 20000 nM. The MIC (E. coli NR698) was 3.1 µM (≈ 1.66 µg/mL), the MIC (B. subtilis 168) was 0.8 µM (≈ 0.427 µg/mL) and the MIC (S. aureus K2361 (NorA++)) was 1.8 µM (≈ 0.961 µg/mL).
With `CCn1cc(C(=O)O)c(=O)c2cc(F)c(N3CCNCC3)cc21` [norfloxacin] the “Fold by which 7b and 12a are more effective than the antibiotic (MIC)” value (S. aureus Mu50 [4]) was > 330 fold.
Compound `CSc1nc(Cl)cc(Sc2nnc(-c3cc(C(F)(F)F)cc(C(F)(F)F)c3)[nH]2)n1` [Compound 7b, 4-((5-(3,5-Bis(trifluoromethyl)phenyl)-4H-1,2,4-triazol-3-yl)thio)-6-chloro-2-(methylthio)pyrimidine] has an MIC (S. aureus K1758 (NorA−)) of 3.1 µM (≈ 1.46 µg/mL), an MIC (S. aureus K2068 (MepA++)) of 3.1 µM (≈ 1.46 µg/mL) and an IC50 (EcSecA [1]) of 2000 nM. For the same compound, the MIC (S. aureus Newman) was 1.6 µM (≈ 0.755 µg/mL), the “Mode of inhibition, SecA-liposome channel activity, EcSecA” value (EcSecA [2]; inhibition kinetics, Figure 4) was “non-competitive inhibitor” and the MIC (S. aureus 6538; [6]) was 3.1 µM (≈ 1.46 µg/mL). For the same compound, the MIC (S. aureus 6538; [7]) was 3.1 µM (≈ 1.46 µg/mL), the MIC (S. aureus Mu3) was 3.1 µM (≈ 1.46 µg/mL) and the IC50 (EcSecA [3]) was > 200000 nM. For the same compound, the “Fold more effective than vancomycin (MIC)” value (S. aureus Mu50 [4]) was 10 fold, the MIC (S. aureus Mu50 [4]; [8]) was 0.75 µg/mL and the MIC (S. aureus Mu50 [4]; [9]) was 1.6 µM. The MIC (S. aureus N315) was 0.8 µM (≈ 0.377 µg/mL), the “Decrease of CFU of S. aureus Mu50” value (S. aureus Mu50 [5]) was 2 log units and the MIC (S. aureus K2908 (MepA−)) was 2.1 µM (≈ 0.991 µg/mL). For the same compound, the “Mode of inhibition, SecA-liposome channel activity, SaSecA” value (SaSecA1; inhibition kinetics, Figure 4) was “non-competitive inhibitor”, the MIC (E. coli NR698) was 4.7 µM (≈ 2.22 µg/mL) and the MIC (B. subtilis 168) was 1.6 µM (≈ 0.755 µg/mL). The MIC (S. aureus K2361 (NorA++)) was 3.1 µM (≈ 1.46 µg/mL).
In the case of `CN(C)[C@@H]1C(O)=C(C(N)=O)C(=O)[C@@]2(O)C(O)=C3C(=O)c4c(O)cccc4[C@@](C)(O)[C@H]3C[C@@H]12` [tetracycline], the “Fold by which 7b and 12a are more effective than the antibiotic (MIC)” value (S. aureus Mu50 [4]) is reported as > 80 fold and the MIC (S. aureus Mu50 [4]; [8]) is reported as 63 µg/mL.
In the case of polymyxin B, the “MIC, S. aureus Mu50” value (S. aureus Mu50 [4]) is reported as 31 µg/mL and the “Fold by which 7b and 12a are more effective than the antibiotic (MIC)” value (S. aureus Mu50 [4]) is reported as > 40 fold.
With `NC[C@H]1O[C@H](O[C@H]2[C@H](O)[C@@H](O[C@H]3O[C@H](CO)[C@@H](O)[C@H](N)[C@H]3O)[C@H](N)C[C@@H]2N)[C@H](O)[C@@H](O)[C@@H]1O` [kanamycin] the “MIC, S. aureus Mu50” value (S. aureus Mu50 [4]) was 1000 µg/mL (≈ 2060 µM) and the “Fold by which 7b and 12a are more effective than the antibiotic (MIC)” value (S. aureus Mu50 [4]) was > 1300 fold.
For `CC1(C)S[C@@H]2[C@H](NC(=O)[C@H](N)c3ccccc3)C(=O)N2[C@H]1C(=O)O` [ampicillin], the “Fold by which 7b and 12a are more effective than the antibiotic (MIC)” value (S. aureus Mu50 [4]) was > 1300 fold and the MIC (S. aureus Mu50 [4]; [8]) was 1000 µg/mL.
With `CO[C@H]1/C=C/O[C@@]2(C)Oc3c(C)c(O)c4c(O)c(c(/C=N/N5CCN(C)CC5)c(O)c4c3C2=O)NC(=O)/C(C)=C\C=C\[C@H](C)[C@H](O)[C@@H](C)[C@@H](O)[C@@H](C)[C@H](OC(C)=O)[C@@H]1C` [rifampicin] the “Fold by which 7b and 12a are more effective than the antibiotic (MIC)” value (S. aureus Mu50 [4]) was > 1300 fold and the MIC (S. aureus Mu50 [4]; [8]) was 1000 µg/mL.

From PMC4778717 (ChemMedChem, 2015)
